Shown is part of a subset that was picked to be rich in hits.
KSHV LANA nucl = LANA-nucleosome interaction inhibition; FITC-LANA1-23 / chicken nucleosome fluorescence polarization; active compounds read low; AID 720717; actives 0.3% (n = 51,000); z-score (concentration not given with the values);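 active means both repeat wells score below -2 in polarization z-score versus plate sample wells, excluding overly bright wells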
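Assay system: purified chicken nucleosomes with FITC-labelled LANA N-terminal peptide (1-23) / Probe or stimulus: 50 nM FITC-LANA1-23 probe / Compound dosing: pin-transferred compound, 100 nL / Times: compound with peptide–nucleosome mix 10–45 min at room temperature / Technique: fluorescence polarization, 480 nm excitation, 535 nm parallel and perpendicular emission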
* marks the source's active call; other numbers are inactive results; ! = not active in a repeat.

SMILES	KSHV LANA nucl
CCCCC/C=C\C/C=C\C/C=C\C/C=C\CCCC(=O)OC(CO)CO	-2.1*
Nc1cc[n+](CC(O)CO)cc1 (stereo not given)	-3.1*
N#CC1=C(N)C(C#N)(C#N)C(c2ccco2)C2CN(Cc3ccccc3)CC=C12 (stereo not given)	-5.4*
O=C(CCN1C(=O)C2C3C=CC(C3)C2C1=O)N1CCN(c2ccccc2)CC1 (stereo not given)	-1.5
CCS(=O)(=O)c1nc2ccccc2n1CC(N)=O	0.049
CCOC(=O)c1c(NC(C)=O)c2c3c(sc2n1Cc1nc(-c2ccccc2OC)oc1C)CCCC3	-0.14
CCc1c(CSC(=N)N)csc1C	-0.085
CC(C)c1cccc(C(C)C)c1OCCOCCN1CCNCC1	-1.4
O=c1[nH]c2c(s1)C1c3ccccc3OC3CCCC(S2)C31 (stereo not given)	-9.8*
CCC(C)NC(=O)Cn1ncc2c1-c1ccccc1OC2 (stereo not given)	-1.7
Cc1ccc(NC(=O)c2cc3c(=O)n(Cc4ccco4)ccc3nc2C)cc1	-0.43
Cc1sc2nc(C(C)C)n3c(=S)[nH]nc3c2c1C	0.76
OCCOc1ccc(OCCO)cc1	0.29
CC(C)NC(=O)c1cc2ccccc2oc1=O	-0.062
CCOc1ccc(NC(=O)CS(=O)(=O)c2ccccc2)cc1	0.27
CCNC(=O)N(Cc1nc(-c2ccc(C)cc2)no1)C1CCCCC1	-0.46
CCS(=O)(=O)N1CCNCC1	-1.2
COc1ccccc1CC(=O)Nc1ccc(S(=O)(=O)N(C)C)cc1	-0.75
O=c1cc(CSc2ccccc2)nc2sccn12	-0.28
NCCCNC(=O)c1ccco1	0.25
COc1ccc(-c2nnc3sc(NC(C)=O)nn23)cc1OC	-1.5
O=C(Cn1cc(/C=N/NC(=S)Nc2ccccc2)c2ccccc21)NCc1ccco1	-0.96
COC(=O)c1ccccc1CSC(=N)N	-0.79
Cc1c(CSC(=N)N)c(C)c(CSC(=N)N)c(C)c1CSC(=N)N	-2.9*
Clc1cccc(CNCc2cccs2)c1	2.8
SMILES	KSHV LANA nucl
O=C(c1ccc2c(c1)OCO2)N1CCN(C2c3ccccc3-c3ccccc32)CC1	-2.3*
COc1ccc(C(C(=O)NC2CCCC2)N(C(=O)c2ccco2)c2ccc(NC(C)=O)cc2)cc1OC (stereo not given)	0.087
O=C(Cn1cc(/C=C2\NC(=S)N(c3ccccc3)C2=O)c2ccccc21)NCc1ccco1	-2.3*
O=C(CN1C(=O)C2C3C=CC(C3)C2C1=O)Nc1ccccc1 (stereo not given)	1
COc1cccc2c1C(=O)c1c(O)c3c(c(O)c1C2=O)C[C@@](O)(C(C)=O)C[C@@H]3OC1CC(N)C(O)C(C)O1 (stereo not given in full)	-6*
Cc1ccc(/C=C/C(=O)Nc2ccc3nc4n(c(=O)c3c2)CCCC4)cc1	-0.24
Cc1ccccc1CCN(Cc1cc2c(C)ccc(C)c2[nH]c1=O)C(=O)c1cnccn1	-0.67
CC(N)c1nc(-c2ccccc2Cl)no1 (stereo not given)	-0.3
CN1CC=C2C(C#N)=C(N)C(C#N)(C#N)C(Cc3ccccc3)C2C1 (stereo not given)	-1.8
NNc1ncccc1C(=O)O	-0.037
N#Cc1ccsc1/N=C/c1ccccc1	-0.42
CCC1=NN2C(=N)/C(=C/c3cn(CCOc4cccc(OC)c4)c4ccccc34)C(=O)N=C2S1	-0.35
CC1(C)C(C)(C(=O)O)C12CCC2C(=O)NCc1ccco1 (stereo not given)	-0.32
Nc1ccc(N2CCOCC2)c(N)c1	2.5
CNC(=O)c1c(NC(=O)CC2SC(=O)NC2=O)sc2c1CCCC2 (stereo not given)	0.73
O=C(c1ccc2c(c1)OCO2)N1CCc2ccccc2C1	1.1
COc1cc(Cn2c(N)c(C#N)c3nc4ccccc4nc32)cc(OC)c1OC	-0.43
NC(=O)Cn1c2[n+](c3ccccc31)CC(O)CS2 (stereo not given)	-2.4*
COc1cc(OC)c(C(=O)N2CCCCCCC2)cc1OC	-0.74
Cc1ccc(C)n1-c1ccsc1C(=O)O	-3.7*
O=c1cc(CN2CCCc3ccccc32)nc2sccn12	-7.9*
Cc1ccc2c(C)c(C(=O)N(Cc3ccccc3F)C3CCS(=O)(=O)C3)oc2c1 (stereo not given)	-0.036
COc1cccc2c1C(=O)c1c(O)c3c(c(O)c1C2=O)C[C@@](O)(C(=O)CO)C[C@@H]3O[C@H]1C[C@H](N)[C@H](O)[C@H](C)O1	-8.5*!
Clc1nc2ccccc2n2cnnc12	0.0025
O=C(Nc1ccccc1)N(Cc1nc(-c2ccccc2)no1)C1CCCCC1	-2.1*
SMILES	KSHV LANA nucl
Cc1ccc(C)c(NC(=O)CSc2ncnc3c2oc2ccccc23)c1	-0.29
CC(C)N1CC=C2C(C1)C(c1ccccc1Cl)C(C#N)=C(N)C2(C#N)C#N (stereo not given)	-2.3*
CCCC1OCC2(CO)C(C)C=C(C)C1C2C (stereo not given)	-0.13
Cc1ccc(C)c(OCCn2cc(/C=C3\C(=N)N4N=C(S(C)(=O)=O)SC4=NC3=O)c3ccccc32)c1	-0.034
CCOC(=O)COc1ccc(C2NC(C(=O)O)CS2)cc1OCC (stereo not given)	0.28
O=C1/C(=C/c2ccccc2)Oc2c1ccc(O)c2CN1CCCC1	2.2
O=C(Cn1ncc2c1-c1ccccc1OC2)NCc1ccccc1	-0.2
CC(C(=O)Nc1cccc(N)c1)n1nnc2ccccc21 (stereo not given)	-0.7
O=C(O)C1C(c2ccccc2)C(C(=O)N2CCCCC2)C1c1ccccc1 (stereo not given)	-0.41
CCCN1CC=C2C(C#N)=C(N)C(C#N)(C#N)C(c3cccc(OC)c3)C2C1 (stereo not given)	-0.46
CCN(CC)Cc1c(O)ccc2oc(C)c(C(=O)Nc3ccccc3C)c12	-0.78
CCN1CC=C2C(C#N)=C(N)C(C#N)(C#N)C(c3ccc(OC)c4ccccc34)C2C1 (stereo not given)	-0.78
CCn1c(O)c(C=Nc2cccc(O)c2)sc1=S	-2.4*
COc1cccc(NC(=O)Cn2ncc3c2-c2ccccc2OC3)c1	-2.3*
CCN(CC)S(=O)(=O)c1cc(C)ccc1OC	-1.1
Cc1nc2ccn(Cc3cccnc3)c(=O)c2cc1C(=O)NCCCc1ccco1	-2.1*
CCOC(=O)Cn1c2[n+](c3ccccc31)CC(O)CS2 (stereo not given)	-0.43
CCNC(=S)N1CCC(NC(=O)c2ccccc2)CC1	-1.2
O=C(O)Cc1nc(-c2ccncc2)n[nH]1	-0.39
Cc1ccc(C)n1-c1ccsc1C(=O)CC#N	-0.22
Cc1cc(C(=O)OC(C)C)ccc1-c1ccc(C=C(C#N)C#N)o1	-1.1
O=C(c1ccccc1)N(Cc1nc(-c2ccccc2)no1)C1CCCCC1	-1.8
O=C(CC(c1cccs1)N1Cc2ccccc2C1=O)N1CCC2(CC1)OCCO2 (stereo not given)	-0.5
CCOC(=O)c1c(-c2ccc(Cl)cc2)nn2c1NCN(C1CCCCC1)C2	-0.27
O=C(Cn1c(=O)n(CC(=O)NC2CCCC2)c(=O)c2ccccc21)Nc1ccc(F)cc1	0.25
Cc1cc(C(=O)O)ccc1-n1c(C)ccc1C	0.2
CCN1CCN(c2c(C(=O)c3ccccc3)cnc3ccc(OC)cc23)CC1	0.054
